Assay results published in ChEMBL document CHEMBL2380295, “Structure-activity studies on the side chain of a simplified analog of aplysiatoxin (aplog-1) with anti-proliferative activity” (Bioorg Med Chem, 2013).

What was measured:
[1] = Cytotoxicity against human Raji cells assessed as cell viability at 10^-6 M; format: cell-based; settings: read-out: Activity
[2] = Cytotoxicity against human Raji cells assessed as cell viability at 10^-7 M; format: cell-based; settings: read-out: Activity
Human gammaherpesvirus 4 [3] = test: Induction of EBV-early antigen expressed in human Raji cells at 10^-6 M after 48 hrs by immunofluorescence assay relative to control; format: organism-based; settings: human gammaherpesvirus 4, raji, 1 µM
Procedure, shortened: (§1)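 Raji B-lymphoblastoid cells (5 × 10^5/mL) in RPMI 1640 with 10% FBS, with 4 mM sodium n-butyrate as synergist and test compound at 10^-7 or 10^-6 M (final DMSO 0.4%). Incubated 48 h at 37 °C under 5% CO2. Smears were stained by indirect immunofluorescence using NPC patient serum and FITC anti-human IgG. At least 500 cells counted; % EA-positive recorded; n = 3, SEM.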

Human gammaherpesvirus 4 [4] = test: Induction of EBV-early antigen expressed in human Raji cells at 10^-7 M after 48 hrs by immunofluorescence assay relative to control; format: organism-based; settings: human gammaherpesvirus 4, raji, 0.1 µM; procedure, shortened: as §1
PC-3 = test: Growth inhibition of human PC3 cells after 48 hrs by sulforhodamine B assay; format: functional; settings: PC-3, 48 h
Procedure, shortened: (§2)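 Yamori 39-line human cancer panel, NCI method with modifications. Cells plated in RPMI 1640 plus 5% FBS, attached overnight, then exposed 48 h to compound at 10^-8, 10^-7, 10^-6, 10^-5 and 10^-4 M. Sulforhodamine B staining read at 525 nm; % growth = 100[(T−T0)/(C−T0)] from duplicate-point averages, with T0 the time-zero absorbance. GI50 is the concentration giving 50.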

DU-145 = test: Growth inhibition of human DU145 cells after 48 hrs by sulforhodamine B assay; format: functional; settings: DU-145, 48 h; procedure, shortened: as §2
MKN-74 = test: Growth inhibition of human MKN74 cells after 48 hrs by sulforhodamine B assay; format: functional; settings: MKN-74, 48 h; procedure, shortened: as §2
MKN-28 = test: Growth inhibition of human MKN28 cells after 48 hrs by sulforhodamine B assay; format: functional; settings: MKN-28, 48 h; procedure, shortened: as §2
MKN-45 = test: Growth inhibition of human MKN45 cells after 48 hrs by sulforhodamine B assay; format: functional; settings: MKN-45, 48 h; procedure, shortened: as §2
MKN-7 = test: Growth inhibition of human MKN7 cells after 48 hrs by sulforhodamine B assay; format: functional; settings: MKN-7, 48 h; procedure, shortened: as §2
St-4 = test: Growth inhibition of human St-4 cells after 48 hrs by sulforhodamine B assay; format: functional; settings: St-4, 48 h; procedure, shortened: as §2
[5] = Growth inhibition of human MKN1 cells after 48 hrs by sulforhodamine B assay; format: functional; settings: MKN-1, 48 h; procedure, shortened: as §2
[6] = Growth inhibition of human RXF631L cells after 48 hrs by sulforhodamine B assay; format: functional; settings: RXF 631, 48 h; procedure, shortened: as §2
ACHN = test: Growth inhibition of human ACHN cells after 48 hrs by sulforhodamine B assay; format: functional; procedure, shortened: as §2
OVCAR-8 = test: Growth inhibition of human OVCAR8 cells after 48 hrs by sulforhodamine B assay; format: functional; settings: OVCAR-8, 48 h; procedure, shortened: as §2
SK-OV-3 = test: Growth inhibition of human SKOV3 cells after 48 hrs by sulforhodamine B assay; format: functional; settings: SK-OV-3, 48 h; procedure, shortened: as §2
OVCAR-5 = test: Growth inhibition of human OVCAR5 cells after 48 hrs by sulforhodamine B assay; format: functional; settings: OVCAR-5, 48 h; procedure, shortened: as §2
OVCAR-3 = test: Growth inhibition of human OVCAR3 cells after 48 hrs by sulforhodamine B assay; format: functional; settings: OVCAR-3, 48 h; procedure, shortened: as §2
OVCAR-4 = test: Growth inhibition of human OVCAR4 cells after 48 hrs by sulforhodamine B assay; format: functional; settings: OVCAR-4, 48 h; procedure, shortened: as §2
DMS-114 = test: Growth inhibition of human DMS114 cells after 48 hrs by sulforhodamine B assay; format: functional; settings: DMS-114, 48 h; procedure, shortened: as §2
LOX IMVI = test: Growth inhibition of human LOXIMVI cells after 48 hrs by sulforhodamine B assay; format: functional; procedure, shortened: as §2
A549 = test: Growth inhibition of human A549 cells after 48 hrs by sulforhodamine B assay; format: functional; settings: A549, 48 h; procedure, shortened: as §2
DMS-273 = test: Growth inhibition of human DMS273 cells after 48 hrs by sulforhodamine B assay; format: functional; settings: DMS-273, 48 h; procedure, shortened: as §2
NCI-H460 = test: Growth inhibition of human NCI-H460 cells after 48 hrs by sulforhodamine B assay; format: functional; settings: NCI-H460, 48 h; procedure, shortened: as §2
NCI-H226 = test: Growth inhibition of human NCI-H226 cells after 48 hrs by sulforhodamine B assay; format: functional; settings: NCI-H226, 48 h; procedure, shortened: as §2
NCI-H522 = test: Growth inhibition of human NCI-H522 cells after 48 hrs by sulforhodamine B assay; format: functional; settings: NCI-H522, 48 h; procedure, shortened: as §2
HCT-116 = test: Growth inhibition of human HCT116 cells after 48 hrs by sulforhodamine B assay; format: functional; settings: HCT-116, 48 h; procedure, shortened: as §2
NCI-H23 = test: Growth inhibition of human NCI-H23 cells after 48 hrs by sulforhodamine B assay; format: functional; settings: NCI-H23, 48 h; procedure, shortened: as §2
HCT-15 = test: Growth inhibition of human HCT15 cells after 48 hrs by sulforhodamine B assay; format: functional; settings: HCT-15, 48 h; procedure, shortened: as §2
KM12 = test: Growth inhibition of human KM12 cells after 48 hrs by sulforhodamine B assay; format: functional; settings: KM12, 48 h; procedure, shortened: as §2
HT-29 = test: Growth inhibition of human HT-29 cells after 48 hrs by sulforhodamine B assay; format: functional; settings: HT-29, 48 h; procedure, shortened: as §2
SNB-78 = test: Growth inhibition of human SNB78 cells after 48 hrs by sulforhodamine B assay; format: functional; settings: SNB-78, 48 h; procedure, shortened: as §2
[7] = Growth inhibition of human HCC2998 cells after 48 hrs by sulforhodamine B assay; format: functional; settings: HCC 2998, 48 h; procedure, shortened: as §2
SF-539 = test: Growth inhibition of human SF539 cells after 48 hrs by sulforhodamine B assay; format: functional; settings: SF-539, 48 h; procedure, shortened: as §2
SNB-75 = test: Growth inhibition of human SNB75 cells after 48 hrs by sulforhodamine B assay; format: functional; settings: SNB-75, 48 h; procedure, shortened: as §2
SF-295 = test: Growth inhibition of human SF295 cells after 48 hrs by sulforhodamine B assay; format: functional; settings: SF-295, 48 h; procedure, shortened: as §2
U-251 = test: Growth inhibition of human U251 cells after 48 hrs by sulforhodamine B assay; format: functional; settings: U-251, 48 h; procedure, shortened: as §2
SF-268 = test: Growth inhibition of human SF268 cells after 48 hrs by sulforhodamine B assay; format: functional; settings: SF-268, 48 h; procedure, shortened: as §2
MCF7 = test: Growth inhibition of human MCF7 cells after 48 hrs by sulforhodamine B assay; format: functional; settings: MCF7, 48 h; procedure, shortened: as §2
MDA-MB-231 = test: Growth inhibition of human MDA-MB-231 cells after 48 hrs by sulforhodamine B assay; format: functional; settings: MDA-MB-231, 48 h; procedure, shortened: as §2
[8] = Growth inhibition of human BSY1 cells after 48 hrs by sulforhodamine B assay; format: functional; settings: BSY-1, 48 h; procedure, shortened: as §2
[9] = Growth inhibition of human HBC5 cells after 48 hrs by sulforhodamine B assay; format: functional; settings: HBC5, 48 h; procedure, shortened: as §2
[10] = Growth inhibition of human HBC4 cells after 48 hrs by sulforhodamine B assay; format: functional; settings: HBC4, 48 h; procedure, shortened: as §2
[11] = Octanol-water partition coefficient, log P of the compound by HPLC analysis; format: physicochemical
Procedure, shortened: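 log P was estimated from HPLC retention, with column dead time measured using unretained formamide.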

[12] = biological target: T1, Protein kinase C delta type (Homo sapiens, UniProt Q05655); test: Inhibition of [3H]PDBu binding to PKCdelta-C1A domain peptide (unknown origin)
T1 sequence (Q05655 whole entry, the tested form may be a part): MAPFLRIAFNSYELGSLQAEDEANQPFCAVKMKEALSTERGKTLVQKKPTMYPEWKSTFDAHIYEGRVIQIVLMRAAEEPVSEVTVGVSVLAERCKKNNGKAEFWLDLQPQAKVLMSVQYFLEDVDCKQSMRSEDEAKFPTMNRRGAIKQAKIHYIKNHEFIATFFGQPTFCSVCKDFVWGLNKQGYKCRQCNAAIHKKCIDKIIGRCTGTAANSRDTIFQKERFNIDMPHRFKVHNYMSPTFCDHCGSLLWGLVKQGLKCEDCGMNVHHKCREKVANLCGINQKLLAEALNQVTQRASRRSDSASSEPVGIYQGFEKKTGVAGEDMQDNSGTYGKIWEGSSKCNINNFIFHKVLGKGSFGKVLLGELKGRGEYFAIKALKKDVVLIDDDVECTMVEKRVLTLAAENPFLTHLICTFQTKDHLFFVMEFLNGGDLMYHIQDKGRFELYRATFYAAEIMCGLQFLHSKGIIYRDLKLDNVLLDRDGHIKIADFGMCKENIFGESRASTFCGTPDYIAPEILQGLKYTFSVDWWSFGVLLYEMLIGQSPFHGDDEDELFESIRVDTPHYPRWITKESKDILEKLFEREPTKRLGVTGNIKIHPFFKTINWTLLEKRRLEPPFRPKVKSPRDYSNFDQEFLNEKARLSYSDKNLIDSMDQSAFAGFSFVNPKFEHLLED
Procedure, shortened: (§3)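 Competitive [3H]PDBu binding used 14 or 40 nM PKCδ C1 peptide and 20 nM [3H]PDBu (19.6 Ci/mmol), in 50 mM Tris-maleate (pH 7.4 at 4 °C) with 50 µg/mL phosphatidylserine, 3 mg/mL bovine γ-globulin and varied inhibitor concentrations. IC50 was taken as 50% inhibition of specific binding. Ki was derived by the Sharkey–Blumberg method.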

[13] = biological target: T1, Protein kinase C delta type; test: Inhibition of [3H]PDBu binding to PKCdelta-C1B domain peptide (unknown origin); procedure, shortened: as §3

CC1(C)CC[C@@H]2CC(=O)O[C@@H](CO)CC(=O)O[C@@H]3C[C@@H](CCCCc4ccc(I)c(O)c4)O[C@@]1(C3)O2
viability at 1 µM [1]: 40%
viability at 0.1 µM [2]: 50%
Activity (Human gammaherpesvirus 4 [3]): 2.3%
Activity (Human gammaherpesvirus 4 [4]): 2.1%
GI50 (PC-3): 3.09 µM
GI50 (DU-145): 11.7 µM
GI50 (MKN-74): 11.7 µM
GI50 (MKN-28): 0.617 µM
GI50 (MKN-45): 11.7 µM
GI50 (MKN-7): 13.5 µM
GI50 (St-4): 0.933 µM
GI50 [5]: 11.2 µM
GI50 [6]: 12 µM
GI50 (ACHN): 10 µM
GI50 (OVCAR-8): 16.2 µM
GI50 (SK-OV-3): 14.8 µM
GI50 (OVCAR-5): 4.47 µM
GI50 (OVCAR-3): 6.31 µM
GI50 (OVCAR-4): 13.2 µM
GI50 (DMS-114): 10.7 µM
GI50 (LOX IMVI): 2.88 µM
GI50 (A549): 3.31 µM
GI50 (DMS-273): 0.191 µM
GI50 (NCI-H460): 6.03 µM
GI50 (NCI-H226): 12 µM
GI50 (NCI-H522): 12 µM
GI50 (HCT-116): 10.2 µM
GI50 (NCI-H23): 11 µM
GI50 (HCT-15): 15.5 µM
GI50 (KM12): 10.5 µM
GI50 (HT-29): 14.5 µM
GI50 (SNB-78): 17 µM
GI50 [7]: 1.62 µM
GI50 (SF-539): 12 µM
GI50 (SNB-75): 12.3 µM
GI50 (SF-295): 4.07 µM
GI50 (U-251): 14.5 µM
GI50 (SF-268): 13.8 µM
GI50 (MCF7): 12.3 µM
GI50 (MDA-MB-231): 1.58 µM
GI50 [8]: 11 µM
GI50 [9]: 15.8 µM
GI50 [10]: 0.295 µM
logP [11]: 4.3
Ki [12]: 0.082 µM
Ki [13]: 0.0013 µM

CC1(C)CC[C@@H]2CC(=O)O[C@@H](CO)CC(=O)O[C@@H]3C[C@@H](CCCCc4cc(O)ccc4I)O[C@@]1(C3)O2
viability at 1 µM [1]: 50%
viability at 0.1 µM [2]: 50%
Activity (Human gammaherpesvirus 4 [3]): 1.4%
Activity (Human gammaherpesvirus 4 [4]): 1.3%
GI50 (PC-3): 4.68 µM
GI50 (DU-145): 12.9 µM
GI50 (MKN-74): 11.7 µM
GI50 (MKN-28): 0.813 µM
GI50 (MKN-45): 12 µM
GI50 (MKN-7): 11.5 µM
GI50 (St-4): 0.427 µM
GI50 [5]: 10.7 µM
GI50 [6]: 12.9 µM
GI50 (ACHN): 10.7 µM
GI50 (OVCAR-8): 16.2 µM
GI50 (SK-OV-3): 15.8 µM
GI50 (OVCAR-5): 5.13 µM
GI50 (OVCAR-3): 5.89 µM
GI50 (OVCAR-4): 13.8 µM
GI50 (DMS-114): 11 µM
GI50 (LOX IMVI): 2 µM
GI50 (A549): 4.07 µM
GI50 (DMS-273): 0.251 µM
GI50 (NCI-H460): 10.5 µM
GI50 (NCI-H226): 12.6 µM
GI50 (NCI-H522): 11.7 µM
GI50 (HCT-116): 10.5 µM
GI50 (NCI-H23): 7.94 µM
GI50 (HCT-15): 15.1 µM
GI50 (KM12): 10.5 µM
GI50 (HT-29): 13.8 µM
GI50 (SNB-78): 15.1 µM
GI50 [7]: 0.891 µM
GI50 (SF-539): 11 µM
GI50 (SNB-75): 10.5 µM
GI50 (SF-295): 6.31 µM
GI50 (U-251): 12.9 µM
GI50 (SF-268): 13.8 µM
GI50 (MCF7): 13.8 µM
GI50 (MDA-MB-231): 1.55 µM
GI50 [8]: 9.77 µM
GI50 [9]: 15.8 µM
GI50 [10]: 0.158 µM
logP [11]: 4.2
Ki [12]: 0.11 µM
Ki [13]: 0.0046 µM
